Measurements reported in ChEMBL document CHEMBL1127497, “Studies on antiulcer drugs. 7. 2-Guanidino-4-pyridylthiazoles as histamine H2-receptor antagonists with potent gastroprotective effects against nonsteroidal antiinflammatory drug-induced injury” (J Med Chem, 1994).
pIC50: −log10 of the molar value.

What was measured:
Canis familiaris [1] = test: Evaluated against tetragastrin stimulated gastric acid secretion in conscious Hiedenhain-pouch dogs at a dose of 0.32 mg/Kg, po; type: functional; settings: Canis lupus familiaris, Stomach
Procedure, shortened: (§1)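 Beagle Heidenhain-pouch dogs, 8–13 kg, oral dosing. Acid concentration titrated to pH 7 with 0.1 N NaOH; total acid output is volume × concentration. Change is relative to predosing output. ED50 by probit from three or four doses, three or four dogs per dose.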

Canis familiaris [2] = test: Effective dose against tetragastrin stimulated gastric acid secretion in conscious Hiedenhain-pouch dogs after peroral administration; type: functional; settings: Canis lupus familiaris, Stomach, po; procedure, shortened: as §1
Histamine H2 receptor = Histamine H2 receptor (Cavia porcellus, UniProt P47747); test: Compound was tested for H2 receptor antagonistic activity against histamine stimulated chronotropic response in isolated guinea pig right atrium; type: functional, tissue-based, Cardiac atrium
Procedure, shortened: (§2)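 Guinea pig atrial strip under 0.3–0.6 g tension in Tyrode solution, 30 °C, gassed with 95% O2-5% CO2. Beating rate recorded. Histamine HCl 1 × 10-6 g/mL given; after washout, test compound added (single-concentration screen 1 × 10-6 g/mL) and histamine response compared before and 30 min after dosing. IC50 from three doses by probit analysis, three atria per dose.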

[3] = target: Histamine H2 receptor (Cavia porcellus) (UniProt P47747); test: H2 receptor antagonistic activity against histamine stimulated chronotropic response in isolated guinea pig right atrium at 1x10E-6 g/mL.; type: functional, tissue-based; settings: Cardiac atrium; procedure, shortened: as §2
Rattus norvegicus [4] = test: Effect on gastric mucosal blood flow 30 minutes after administration of HCl and aspirin after drug dosing at 100 mg/kg intragastrically; type: functional, Gastric mucosa; settings: route intragastric
Procedure, shortened: (§3)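 Male rats, five per group, test drug suspended in 0.1% MC given intragastrically. Aspirin 200 mg/kg in 0.2 N HCl/0.1% MC (0.2 mL) given ig 15 min later. […] Reported as mean ± SEM and % of initial.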

Rattus norvegicus [5] = test: Effect on gastric mucosal blood flow 60 minutes after administration of HCl and aspirin after drug dosing at 100 mg/kg intragastrically; type: functional, Gastric mucosa; settings: route intragastric; procedure, shortened: as §3
Rattus norvegicus [6] = test: Effect on gastric mucosal blood flow at basal value which is 15 minutes before dosing of drugs at 100 mg/kg intragastrically; type: functional, Gastric mucosa; settings: route intragastric; procedure, shortened: as §3
Rattus norvegicus [7] = test: Effect on gastric mucosal blood flow 15 minutes before dosing of HCl and aspirin after drug dosing at 100 mg/kg intragastrically; type: functional, Gastric mucosa; settings: route intragastric; procedure, shortened: as §3
Rattus norvegicus [8] = test: Effective dose against aspirin induced gastric lesions in rats after peroral administration; type: functional; settings: Stomach, po
Procedure, shortened: (§4)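 Male SD rats (~200 g), fasted 24 h. Test compound given orally in 0.1% MC, then aspirin 200 mg/kg in 0.2 N HCl/0.1% MC (10 mL/kg) orally 30 min later. Rats killed 1 h after aspirin. Ulcer index is the summed lesion length (mm); % inhibition is relative to controls. Seven rats per group for screening; ED50 by probit from three doses, ten rats per dose.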

Rattus norvegicus [9] = test: Inhibition of aspirin induced gastric lesions in rats after peroral dose of 32 mg/kg; type: functional; settings: Stomach, route oral; procedure, shortened: as §4
Rattus norvegicus [10] = test: Evaluated against histamine stimulated gastric acid secretion in lumen perfused anaesthetized rats after 1 mg/kg intravenous dose; type: functional; settings: Stomach
Procedure, shortened: (§5)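 Male SD rats (~250 g), fasted 24 h, urethane 1.25 g/kg ip. Stomach lumen perfused with saline; perfusate titrated with 25 mM NaOH. Histamine infused iv at 3 mg/kg/h. At plateau, compound given iv at 1 mg/kg. Result expressed as maximal inhibition of acid output; n = 2.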

Rattus norvegicus [11] = test: Evaluated for inhibition of basal gastric acid secretion on pyolus-ligated rats after intraduodenal administration; settings: Stomach, id
Rattus norvegicus [12] = test: Inhibition of histamine stimulated gastric acid secretion in lumen perfused anaesthetized rats after 1 mg/kg intravenous dose; type: functional; settings: Stomach; procedure, shortened: as §5
Canis familiaris [13] = species: Canis familiaris; test: animal or person; settings: Canis lupus familiaris, Stomach, po, read-out: Inhibition
Canis familiaris [14] = test: Evaluated against tetragastrin stimulated gastric acid secretion in conscious Hiedenhain-pouch dogs at a dose of 0.32 mg/kg, po; type: functional; settings: Canis lupus familiaris, Stomach; procedure, shortened: as §1
Rattus norvegicus [15] = test: Evaluated against aspirin induced gastric lesions in rats after peroral dose of 100 mg/kg; type: functional; settings: Stomach, route oral; procedure, shortened: as §4

Sequence of Histamine H2 receptor (Cavia porcellus) (P47747 whole entry): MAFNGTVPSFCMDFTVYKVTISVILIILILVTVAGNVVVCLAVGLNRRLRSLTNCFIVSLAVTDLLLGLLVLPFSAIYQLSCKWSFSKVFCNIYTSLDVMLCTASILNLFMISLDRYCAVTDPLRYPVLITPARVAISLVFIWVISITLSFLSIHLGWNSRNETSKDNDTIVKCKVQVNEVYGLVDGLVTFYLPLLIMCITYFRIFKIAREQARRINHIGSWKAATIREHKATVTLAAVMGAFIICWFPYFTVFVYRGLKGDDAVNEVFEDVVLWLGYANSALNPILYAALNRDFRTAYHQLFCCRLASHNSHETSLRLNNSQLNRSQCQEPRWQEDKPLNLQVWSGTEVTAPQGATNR
Sequence of Histamine H2 receptor (P47747 whole entry): as above

Structure (SMILES)	inhibition in vivo at 0.32 mg/kg (Canis familiaris [1])	ED50 (Canis familiaris [2])	pIC50 (Histamine H2 receptor)	inhibition [3]	Flow rate (Rattus norvegicus [4])	Flow rate (Rattus norvegicus [5])	Flow rate (Rattus norvegicus [6])	Flow rate (Rattus norvegicus [7])	ED50 (Rattus norvegicus [8])	inhibition in vivo at 32 mg/kg (Rattus norvegicus [9])	inhibition in vivo at 1 mg/kg (Rattus norvegicus [10])	ED50 (Rattus norvegicus [11])	inhibition in vivo at 1 mg/kg (Rattus norvegicus [12])	inhibition in vivo at 22 mg/kg (Canis familiaris [13])	inhibition in vivo at 0.32 mg/kg (Canis familiaris [14])	inhibition in vivo at 100 mg/kg (Rattus norvegicus [15])
CNC(=C[N+](=O)[O-])NCCSCc1ccc(CN(C)C)o1 [RANITIDINE]	41%	0.3 mg/kg	5.47	44%	53.4 ml min-1 100g-1	55.4 ml min-1 100g-1	85.3 ml min-1 100g-1	82.3 ml min-1 100g-1	> 100 mg/kg	3%	72%	30.5 mg/kg				
CN/C(=N\CCSCc1nc[nH]c1C)NC#N [CIMETIDINE]				43%						33%			53%	22%		
CC(=O)OCC(=O)NCCCOc1cccc(CN2CCCCC2)c1 [ROXATIDINE ACETATE]				76%									84%		58%	31%
